Consider four compounds from ChEMBL document CHEMBL1132369, “Synthesis of 1-(2-aminophenyl)isoquinolines and the biological activity of their cis-dichloro platinum(II) complexes” (J Med Chem, 1999).

Experiment [1] deals with L1210. Put plainly: Compound was evaluated for inhibition of DNA synthesis during 48 hours with L1210 murine leukemia cells. The experiment is classed as functional, cell-based, Mus musculus. An outline of the steps: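 Log-phase L1210 cells, cultured and treated as in the growth assay (5 × 10^4 cells/mL, 48 h total exposure; Pt complexes from DMSO, final 0.5%). At 42 h, 0.5 μCi [6-3H]thymidine was added and incubation continued 6 h. Cells were harvested onto glass-fibre filters, washed twice with water, and counted by liquid scintillation. IC50 is for inhibition of thymidine incorporation.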

For experiment [2], the system named is L1210. Put plainly: Compound was evaluated for growth inhibition during 48 hours with L1210 murine leukemia cells. The experiment is classed as functional, cell-based, Mus musculus. An outline of the steps: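 L1210 mouse leukemia cells grown in suspension in DMEM with 10% FCS, 2 mM glutamine, streptomycin and penicillin, at 37 °C in 5% CO2. Log-phase cells at 5 × 10^4 cells/mL were exposed to a range of concentrations for 48 h. Pt complexes came from DMSO stocks, pre-held 30 min at 40 °C, final DMSO 0.5%; ligand hydrochlorides were given in water. Cells were counted by haemocytometer, inhibition taken as % of untreated control, and IC50 interpolated from a log-linear plot. At least two independent duplicates were run.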

As usually defined, the IC50 is the concentration needed to halve the response being measured. Low readings indicate greater potency, high ones weaker potency. “[1-(2-Amino-5-methoxyphenyl)-6,7-dimethoxy-1,2,3,4-tetrahydroisoquinoline]dichloroplatinum (II)”: the results for the IC50 in experiment [1] (l1210) and in experiment [2] (l1210) were 1.4 µM and 0.95 µM, respectively.

For the compound “[1-(2-Aminophenyl)-6,7-dimethoxyisoquinoline]dichloroplatinum (II)”, the values for the IC50 in experiment [1] (l1210) and in experiment [2] (l1210) were 20 µM and 9.7 µM, respectively.

Regarding `COc1ccc(N)c(C2NCCc3cc(OC)c(OC)cc32)c1` (stereo not drawn), the IC50 in experiment [1] (Mus musculus, L1210, 48 h) amounted to 100 µM; in experiment [2] (Mus musculus, L1210, 48 h), 97 µM.

In the case of `COc1cc2c(cc1OC)C(c1ccccc1N)NCC2` (stereo not drawn), the IC50 in experiment [1] (Mus musculus, L1210, 48 h) is 90 µM; in experiment [2] (Mus musculus, L1210, 48 h), 141 µM.
